Source: ChEMBL document CHEMBL1128311, “Probes for narcotic receptor-mediated phenomena. 20. Alteration of opioid receptor subtype selectivity of the 5-(3-hydroxyphenyl)morphans by application of the message-address concept: preparation of delta-opioid receptor ligands” (J Med Chem, 1995)
Where “and” joins values, the source holds several entries; their conditions need not be identical. Identical values can stand only once.

Assays:
Mu-type opioid receptor [1] = target: Mu-type opioid receptor (Rattus norvegicus, UniProt P33535); assay: Inhibition of [3H]DAMGO radioligand binding to rat brain opioid receptor mu 1.
Sequence of Mu-type opioid receptor (Rattus norvegicus, UniProt P33535) (P33535 whole entry): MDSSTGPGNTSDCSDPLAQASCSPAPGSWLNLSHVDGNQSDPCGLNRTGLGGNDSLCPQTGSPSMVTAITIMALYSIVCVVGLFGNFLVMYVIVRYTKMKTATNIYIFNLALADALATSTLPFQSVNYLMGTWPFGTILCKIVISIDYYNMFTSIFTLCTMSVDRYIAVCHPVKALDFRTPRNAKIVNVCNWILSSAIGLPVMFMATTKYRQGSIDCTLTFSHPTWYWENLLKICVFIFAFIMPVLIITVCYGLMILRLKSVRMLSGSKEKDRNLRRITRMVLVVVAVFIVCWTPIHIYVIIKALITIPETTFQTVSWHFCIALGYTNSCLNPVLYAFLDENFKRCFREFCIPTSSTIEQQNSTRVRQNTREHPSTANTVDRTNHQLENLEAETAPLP
Summary of the method: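 Rat brain membranes labelled with [3H]DAMGO (1-3 nM). Incubation 4 h at 25 °C in 50 mM Tris-HCl pH 7.4 with protease inhibitor cocktail. Nonspecific binding with 20 μM levallorphan. 8-10 drug concentrations, run twice. Dilutions in 10 mM Tris-HCl pH 7.4 with 1 mg/mL BSA. IC50 from curve fitting.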

[2] = target: T1, Kappa-type opioid receptor (Cavia porcellus, UniProt P41144); assay: Inhibition of [3H]U-69593 radioligand binding to Guinea pig opioid receptor kappa 1.
T1 sequence (P41144 whole entry): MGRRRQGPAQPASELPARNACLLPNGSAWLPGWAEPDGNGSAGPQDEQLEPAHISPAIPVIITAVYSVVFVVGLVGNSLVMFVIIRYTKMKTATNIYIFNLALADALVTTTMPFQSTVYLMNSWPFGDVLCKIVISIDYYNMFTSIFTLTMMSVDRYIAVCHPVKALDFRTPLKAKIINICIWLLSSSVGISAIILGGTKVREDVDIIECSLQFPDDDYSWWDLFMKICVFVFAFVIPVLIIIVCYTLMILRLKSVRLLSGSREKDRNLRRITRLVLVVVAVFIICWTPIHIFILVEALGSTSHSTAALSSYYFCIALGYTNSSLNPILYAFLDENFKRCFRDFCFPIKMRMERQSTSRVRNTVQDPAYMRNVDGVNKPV

[3] = target: Opioid receptors; mu & delta (Rattus norvegicus) (UniProt P33533+P33535); assay: Selectivity as the ratio of IC50 value against mu receptor to that of delta receptor.; format: protein assay
Sequence of Opioid receptors; mu & delta (Rattus norvegicus) (P33533 whole entry, looked up): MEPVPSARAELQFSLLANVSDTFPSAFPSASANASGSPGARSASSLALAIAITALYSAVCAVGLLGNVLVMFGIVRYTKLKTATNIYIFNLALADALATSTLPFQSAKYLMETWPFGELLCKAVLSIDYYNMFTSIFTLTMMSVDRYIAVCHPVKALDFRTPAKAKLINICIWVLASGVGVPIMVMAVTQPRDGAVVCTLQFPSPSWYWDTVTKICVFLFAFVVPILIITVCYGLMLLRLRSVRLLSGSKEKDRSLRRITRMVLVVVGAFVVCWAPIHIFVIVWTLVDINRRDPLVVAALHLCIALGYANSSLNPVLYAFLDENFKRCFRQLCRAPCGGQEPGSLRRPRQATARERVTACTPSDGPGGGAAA
Sequence of Opioid receptors; mu & delta (Rattus norvegicus) (P33535 whole entry, looked up): as the sequence (P33535 whole entry) above

[4] = target: Delta-type opioid receptor (Rattus norvegicus, UniProt P33533); assay: Inhibition of [3H]DADLE radioligand binding to rat brain opioid receptor delta 1.
Sequence of Delta-type opioid receptor (Rattus norvegicus, UniProt P33533) (P33533 whole entry): as the sequence (P33533 whole entry, looked up) above

Mu-type opioid receptor [5] = target: Mu-type opioid receptor (Cavia porcellus, UniProt P97266); assay: The opioid activity against the mu-receptor in the isolated guinea pig ileum(GPI); format: tissue-based
Sequence of Mu-type opioid receptor (Cavia porcellus, UniProt P97266) (P97266 whole entry): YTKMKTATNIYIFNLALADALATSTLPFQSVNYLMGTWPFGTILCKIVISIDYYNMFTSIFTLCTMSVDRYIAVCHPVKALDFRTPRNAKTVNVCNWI
Summary of the method: (§1)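 Electrically stimulated contractions of male ICR mouse vas deferens (25-40 g mice) and male Hartley guinea pig ileum longitudinal muscle myenteric plexus strips (250-500 g animals). Tissues held in 37 °C oxygenated Krebs bicarbonate (Mg-free for MVD) at 1 g tension (0.5 g for MVD). Percent inhibition is the contraction height in the 1 min before agonist versus at maximal inhibition. IC50 from nonlinear least squares fit over 2-4 tissues.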

[6] = target: Delta-type opioid receptor (Mus musculus, UniProt P32300); assay: (§2) Opioid activity against delta-receptor of isolated mouse vas deferens(MVD) at 30 uM; summary of the method: as §1
Sequence of Delta-type opioid receptor (Mus musculus, UniProt P32300) (P32300 whole entry): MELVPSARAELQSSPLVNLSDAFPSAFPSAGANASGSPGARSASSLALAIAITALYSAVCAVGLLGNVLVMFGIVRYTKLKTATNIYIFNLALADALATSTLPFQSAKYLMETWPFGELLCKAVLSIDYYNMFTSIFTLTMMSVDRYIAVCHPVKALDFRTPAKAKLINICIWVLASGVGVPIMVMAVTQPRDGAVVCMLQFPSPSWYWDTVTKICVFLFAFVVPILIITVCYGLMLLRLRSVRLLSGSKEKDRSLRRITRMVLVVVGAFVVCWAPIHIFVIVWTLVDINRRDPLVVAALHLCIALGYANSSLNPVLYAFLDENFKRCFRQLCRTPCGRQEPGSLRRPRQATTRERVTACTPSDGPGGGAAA

[7] = target: Delta-type opioid receptor (Mus musculus) (UniProt P32300); assay: as §2; summary of the method: as §1
Sequence of Delta-type opioid receptor (Mus musculus) (P32300 whole entry): as above

[8] = target: T1, Kappa-type opioid receptor; assay: Inhibition of [3H]-U-69,593 radioligand binding to Guinea pig Opioid receptor kappa 1; not determined
Summary of the method: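 Guinea pig brain membranes depleted of μ and δ sites by pretreatment with irreversible ligands BIT and FIT, labelled with [3H]-U69,593 (1.2-2.3 nM). Incubation 4-6 h at 25 °C in 50 mM Tris-HCl pH 7.4 with protease inhibitor cocktail and 1 μg/mL captopril. Nonspecific binding with 1 μM U69,593. 8-10 drug concentrations, run twice. IC50 from curve fitting.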

## CN1CCC2(c3cccc(O)c3)Cc3[nH]c4c(ccc5ccccc54)c3C1C2 (stereo not drawn)
Mu-type opioid receptor [1]
  IC50: 366 nM
[2]
  IC50: > 1000 nM
[3]
  Selectivity: 0.35
[4]
  IC50: 1050 nM

## CN1CCC2(c3cccc(O)c3)CC1Cc1[nH]c3ccccc3c12 (stereo not drawn)
Mu-type opioid receptor [5]
  IC50: 1940 nM and 2070 nM
Mu-type opioid receptor [1]
  IC50: 21.4 nM and 29.8 nM
[2]
  IC50: > 1000 nM
[6]
  IC50: 1390 nM and 347 nM

## Oc1cccc(C23CCN(CCc4ccccc4)C(Cc4[nH]c5ccccc5c42)C3)c1 (single isomer, unassigned; (+)) [listing 1 of 2 here]
[3]
  Selectivity: < 0.09

## CN1CCC2(c3cccc(O)c3)CC1Cc1[nH]c3ccc4ccccc4c3c12 (stereo not drawn)
Mu-type opioid receptor [1]
  IC50: > 1000 nM
[2]
  IC50: > 1000 nM
[4]
  IC50: > 10000 nM

## CN1CCC2(c3cccc(O)c3)Cc3nc4ccccc4cc3C1C2 (stereo not drawn)
[2]
  IC50: 197 nM

## CCCCCN1CCC2(c3cccc(O)c3)CC1Cc1[nH]c3ccccc3c12 (stereo not drawn)
Mu-type opioid receptor [1]
  IC50: 23.5 nM
[2]
  IC50: 993 nM
[3]
  Selectivity: 3.41
[4]
  IC50: 6.9 nM

## CN1CCC2(c3cccc(O)c3)CC1C[C@@H](NC(=O)c1ccccc1)C2 (stereo partly drawn)
[2]
  IC50: 5560 nM
[4]
  IC50: 487 nM

## CN1CCC2(c3cccc(O)c3)Cc3[nH]c4ccccc4c3C1C2 (stereo not drawn)
Mu-type opioid receptor [1]
  IC50: 43.9 nM
[2]
  IC50: 798 nM
[3]
  Selectivity: < 0.04
[4]
  IC50: > 1000 nM

## Oc1cccc(C23CCNC(Cc4[nH]c5ccccc5c42)C3)c1 (stereo not drawn)
Mu-type opioid receptor [1]
  IC50: 357 nM
[2]
  IC50: > 10000 nM
[3]
  Selectivity: 5.14
[4]
  IC50: 69.5 nM

## CN1CCC2(c3cccc(O)c3)CC1C[C@@H](NC(=O)Cc1ccccc1)C2 (stereo partly drawn)
Mu-type opioid receptor [1]
  IC50: 119 nM
[2]
  IC50: 2220 nM
[3]
  Selectivity: 0.52
[4]
  IC50: 227 nM

## CN1CCC2(c3cccc(O)c3)CC1Cc1[nH]c3c(ccc4ccccc43)c12 (stereo not drawn)
Mu-type opioid receptor [1]
  IC50: 208 nM
[2]
  IC50: > 1000 nM
[3]
  Selectivity: 16.5
[4]
  IC50: 12.6 nM

## Oc1cccc(C23CCN(CCc4ccccc4)C(Cc4[nH]c5ccccc5c42)C3)c1 (stereo not drawn) [listing 1 of 2 here]
[3]
  Selectivity: 8.88

## CN1CCC2(c3cccc(O)c3)CC(=O)CC1C2 (single isomer, unassigned; (+)) [listing 1 of 2 here]
Mu-type opioid receptor [1]
  IC50: 137 nM
[2]
  IC50: 5070 nM
[4]
  IC50: 1140 nM

## CN1CCC2(c3cccc(O)c3)CC1Cc1[nH]c3ccccc3c12 (single isomer, unassigned; (-)) [listing 1 of 2 here]
[3]
  Selectivity: 2.54

## CN1CCC2(c3cccc(O)c3)C/C(=N/Nc3ccccc3)CC1C2 (stereo not drawn)
Mu-type opioid receptor [1]
  IC50: 8.7 nM
[2]
  IC50: 241 nM
[3]
  Selectivity: 0.08
[4]
  IC50: 111 nM

## Oc1cccc(C23CCN(CCc4ccccc4)C(Cc4[nH]c5ccccc5c42)C3)c1 (single isomer, unassigned; (-)) [listing 1 of 2 here]
Mu-type opioid receptor [1]
  IC50: 25 nM
[2]
  IC50: > 1000 nM
[4]
  IC50: 6.2 nM

## Oc1cccc(C23CCN(CCc4ccccc4)C(Cc4[nH]c5ccccc5c42)C3)c1 (single isomer, unassigned; (+)) [listing 2 of 2 here]
Mu-type opioid receptor [1]
  IC50: 89.2 nM
[2]
  IC50: > 1000 nM
[4]
  IC50: > 1000 nM

## CCCCN1CCC2(c3cccc(O)c3)CC1Cc1[nH]c3ccccc3c12 (stereo not drawn)
Mu-type opioid receptor [1]
  IC50: 72.4 nM
[2]
  IC50: > 1000 nM
[3]
  Selectivity: 4.02
[4]
  IC50: 18 nM

## Oc1cccc(C23CCN(Cc4ccccc4)C(Cc4[nH]c5ccccc5c42)C3)c1 (stereo not drawn)
Mu-type opioid receptor [1]
  IC50: 508 nM
[2]
  IC50: 90 nM
[3]
  Selectivity: 2.76
[4]
  IC50: 184 nM

## CCCN1CCC2(c3cccc(O)c3)CC1Cc1[nH]c3ccccc3c12 (stereo not drawn)
Mu-type opioid receptor [1]
  IC50: 300 nM
[2]
  IC50: > 1000 nM
[3]
  Selectivity: 7.4
[4]
  IC50: 40.5 nM

## CN1CCC2(c3cccc(O)c3)CCCC1C2 (single isomer, unassigned; (+)) [listing 1 of 2 here]
[3]
  Selectivity: < 0.02

## CCCCCCN1CCC2(c3cccc(O)c3)CC1Cc1[nH]c3ccccc3c12 (stereo not drawn)
Mu-type opioid receptor [1]
  IC50: 70.6 nM
[2]
  IC50: > 1000 nM
[3]
  Selectivity: 2.08
[4]
  IC50: 34 nM

## CN1CCC2(c3cccc(O)c3)CC(=O)CC1C2 (single isomer, unassigned; (+)) [listing 2 of 2 here]
[3]
  Selectivity: 0.12

## CCCCCCCN1CCC2(c3cccc(O)c3)CC1Cc1[nH]c3ccccc3c12 (stereo not drawn)
Mu-type opioid receptor [1]
  IC50: 66.6 nM
[2]
  IC50: > 1000 nM
[3]
  Selectivity: 1.43
[4]
  IC50: 46.7 nM

## CN1CCC2(c3cccc(O)c3)CC(=O)CC1C2 (single isomer, unassigned; (-)) [listing 1 of 2 here]
Mu-type opioid receptor [1]
  IC50: 33.5 nM
[2]
  IC50: 981 nM
[4]
  IC50: 273 nM

## CN1CCC2(c3cccc(O)c3)CCCC1C2 (stereo in doubt; (-)-1) [listing 1 of 2 here]
Mu-type opioid receptor [5]
  IC50: 639 nM
Mu-type opioid receptor [1]
  IC50: 20.8 nM
[2]
  IC50: 819 nM
[4]
  IC50: > 1000 nM

## Oc1cccc(C23CCN(CCc4ccccc4)C(Cc4[nH]c5ccccc5c42)C3)c1 (stereo not drawn) [listing 2 of 2 here]
Mu-type opioid receptor [1]
  IC50: 50.6 nM
[2]
  IC50: > 1000 nM
[4]
  IC50: 5.7 nM

## CN1CCC2(c3cccc(O)c3)CCCC1C2 (single isomer, unassigned; (+)) [listing 2 of 2 here]
Mu-type opioid receptor [5]
  IC50: 169 nM
Mu-type opioid receptor [1]
  IC50: 21.4 nM
[2]
  IC50: 910 nM
[6]
  IC50: 557 nM
[4]
  IC50: > 1000 nM

## CCN1CCC2(c3cccc(O)c3)CC1Cc1[nH]c3ccccc3c12 (stereo not drawn)
Mu-type opioid receptor [1]
  IC50: 1260 nM
[2]
  IC50: > 1000 nM
[3]
  Selectivity: 5.4
[4]
  IC50: 233 nM

## CN1CCC2(c3cccc(O)c3)CCCC1C2 (stereo in doubt; (-)-1) [listing 2 of 2 here]
[7]
  inhibition: 26%
[3]
  Selectivity: < 0.02

## CN1CCC2(c3cccc(O)c3)CC1Cc1[nH]c3ccccc3c12 (single isomer, unassigned; (-)) [listing 2 of 2 here]
Mu-type opioid receptor [5]
  IC50: 2350 nM
Mu-type opioid receptor [1]
  IC50: 14.2 nM
[6]
  IC50: 393 nM
[4]
  IC50: 5.6 nM

## CN1CCC2(c3cccc(O)c3)CC(=O)CC1C2 (stereo in doubt; 13) [listing 1 of 2 here]
Mu-type opioid receptor [1]
  IC50: 21.2 nM
[2]
  IC50: 2030 nM
[4]
  IC50: 720 nM

## C=CCN1CCC2(c3cccc(O)c3)CC1Cc1[nH]c3ccccc3c12 (stereo not drawn)
Mu-type opioid receptor [1]
  IC50: 361 nM
[2]
  IC50: 2160 nM
[3]
  Selectivity: 2.58
[4]
  IC50: 140 nM

## CC(C)C[C@@H](NC(=O)[C@H](Cc1ccccc1)NC(=O)CNC(=O)[C@@H](C)NC(=O)[C@@H](N)Cc1ccc(O)cc1)C(=O)O [DADLE]
Mu-type opioid receptor [5]
  IC50: 28.8 nM
[8]
  IC50: 1.71 nM

## Oc1cccc(C23CCN(CC4CC4)C(Cc4[nH]c5ccccc5c42)C3)c1 (stereo not drawn)
Mu-type opioid receptor [1]
  IC50: 180 nM
[2]
  IC50: 934 nM
[3]
  Selectivity: 2.14
[4]
  IC50: 84.1 nM

## CN1CCC2(c3cccc(O)c3)CC(=O)CC1C2 (stereo in doubt; 13) [listing 2 of 2 here]
[3]
  Selectivity: 0.03

## Oc1cccc(C23CCN(CCc4ccccc4)C(Cc4[nH]c5ccccc5c42)C3)c1 (single isomer, unassigned; (-)) [listing 2 of 2 here]
[3]
  Selectivity: 4.03

## CN1CCC2(c3cccc(O)c3)CC(=O)CC1C2 (single isomer, unassigned; (-)) [listing 2 of 2 here]
[3]
  Selectivity: 0.12
